Results collected from several papers.
Lines come from different studies, so protocols differ.
Target: Serine/threonine-protein kinase PLK1 (PLK1, Homo sapiens, UniProt P53350)

C[C@H]1CCN(c2nccc(-c3cnn4ncccc34)n2)C1  remaining binding (binding; 1 µM): 100%
CS(=O)(=O)NCC[C@H](NC(=O)c1cncc2c1cnn2-c1ccc(F)cc1)c1ccnc(S(C)(=O)=O)c1  remaining binding (cell-free assay, competition with immobilised ligand; 1 µM): 100%
FC(F)(F)Oc1cccc(-c2cnc3ccc(-c4ccncc4)nn23)c1  remaining binding (cell-free assay, competition with immobilised ligand; 5 µM): 93%
CN(CCCC(F)(F)F)c1nccc(-c2cnn3ncccc23)n1  remaining binding (binding; 1 µM): 84%
O=C(Nc1c[nH]nc1C(=O)NC1CCNCC1)c1cc(F)cc(F)c1  remaining binding (binding, competition with immobilised ligand; 1 µM): 100%
CCC(=O)N[C@@H]1CC[C@H](C(=O)N(C)c2ccc(-c3nc4ccccc4o3)cc2)C1  remaining binding (cell-free assay, competition with immobilised ligand; 1 µM): 95%
F[C@@H]1CCN(c2nccc(-c3cnn4ncccc34)n2)C1  remaining binding (binding; 1 µM): 100%
CNC(=O)c1ccccc1Nc1cc(Nc2ccc(N3CCOCC3)cc2OC)ncc1C(F)(F)F  remaining binding (binding, competition with immobilised ligand; 1 µM): < 10%
Cc1cnc(Nc2ccc(C(=O)N3CCC(N4CCCC4)CC3)cc2)nc1-c1cc2ccccc2s1  remaining binding (binding, competition with immobilised ligand; 1 µM): 37%
N#Cc1ccc(Nc2ccc3[nH]c(=O)[nH]c3c2)c(Cl)c1  remaining binding (cell-free assay, competition with immobilised ligand; 1 µM): 100%
CC(C)(C)c1ccc(-c2nc(CBr)nn2-c2cccc(O)c2)cc1  remaining binding (cell-free assay, competition with immobilised ligand; 10 µM): 84%
O=C(c1ccc(Nc2nccc(-c3cc4ccccc4s3)n2)cc1)N1CCC(N2CCCC2)CC1  remaining binding (binding, competition with immobilised ligand; 1 µM): 89%
Nc1ncc2c(n1)-c1c([nH]c3ccc(C#CC4CC4)cc13)CCCC2  remaining binding (binding, competition with immobilised ligand; 1 µM): 68%
Nc1cnc(N2CCc3cc(S(=O)(=O)Nc4c(F)cc(Cl)cc4F)cc(N4CCCC4=O)c32)nc1  remaining binding (cell-free assay, competition with immobilised ligand; 1 µM): 100%
O=C(c1ccc(Nc2ncc(Cl)c(-c3cc4ccccc4s3)n2)cc1)N1CCC(N2CCCC2)CC1  remaining binding (binding, competition with immobilised ligand; 1 µM): 57%
c1cncc(-c2cccc(Nc3nccc(NC4CCCCC4)n3)c2)c1  remaining binding (binding, competition with immobilised ligand; 10 µM): 78%
c1ccc(N2CCN(Cc3nc4ccccc4[nH]3)CC2)nc1  remaining binding (binding, competition with immobilised ligand; 1 µM): 100%
CN(c1nccc(-c2cnn3ncccc23)n1)C1CC1  remaining binding (binding; 1 µM): 100%
Cc1c(C(=O)O)cc(-c2ccc(C3CCNCC3)cc2)c2ccc(-c3ccc(C(F)(F)F)cc3)cc12  remaining binding (binding, competition with immobilised ligand; 1 µM): 94%
COc1cnc(Nc2cccc(S(N)(=O)=O)c2)nc1N1CCN(c2ccccc2)C(=O)C1  remaining binding (binding, competition with immobilised ligand; 1 µM): 80%
C[C@H](c1cccc(C#N)c1)n1cc(Cl)cc(C(N)=O)c1=N  remaining binding (cell-free assay, competition with immobilised ligand; 1 µM): 89%
N[C@@H]1CCN(c2nccc(-c3cnn4ncccc34)n2)C1  remaining binding (binding; 1 µM): 100%
CCCOc1ccc([C@H]2[C@H](C(=O)O)[C@@H](c3ccc4c(c3)OCO4)CN2CC(=O)Nc2c(CC)cccc2CC)cc1  remaining binding (cell-free assay, competition with immobilised ligand; 1 µM): 80%
CCN1CCN(Cc2ccc(C(=O)Nc3ccc(C)c(Oc4ccc5c(c4)CC(=O)N5)c3)cc2C(F)(F)F)CC1  remaining binding (binding, competition with immobilised ligand; 1 µM): 100%
CN(C)c1nccc(-c2cnn3ncccc23)n1  remaining binding (binding; 1 µM): 56%
C[C@@H]1CN(c2ccc3ncc(-c4ccc5[nH]nc(C6CC6)c5c4)n3n2)C[C@H](C)O1  remaining binding (binding, competition with immobilised ligand; 0.5 µM): 96%
